Experiments:
[1] = test system: Calf thymus DNA; test: Apparent DNA affinity constant; assay type: nucleic-acid assay; details: Bos taurus
Summary of the method: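 Apparent DNA affinity constant was measured by competition with ethidium bromide. Buffer was 20 mM Na2HPO4/NaH2PO4, 0.1 M NaCl, 1 mM EDTA, pH 7.4, with calf thymus DNA at 10 μg/mL. Values are given in 10^6 M⁻¹.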

[2] = test system: L1210; test: Ability to reduce the cell count to 50% in L1210 culture cells; assay type: functional; details: Mus musculus, read-out: ID50 (the source's name)
Summary of the method: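 L1210 cells in exponential growth in RPMI 1640 with 2 mM glutamine, penicillin/streptomycin and 10% FCS, 37 °C, 5% CO2. Drugs dissolved in distilled water were added to cells at 0.8 × 10^5 cells/mL for 48 h, then cells were counted. ID50 is the concentration halving cell proliferation versus controls, from regression of dose-response data; mean of two independent experiments.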

[3] = test system: Mus musculus; test: Antitumor activity against P388 leukemia in mice at a dose of 50 mg/kg administered intraperitoneally for 5 days; […]; assay type: functional; details: route intraperitoneal
Summary of the method: (§1)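 CDF1 hybrid male or female mice, 10 per group, were inoculated ip on day 0 with 10^6 viable P388 leukemia cells. Drug in distilled water was given ip (0.1 mL/10 g body weight) daily on days 1-5, with vehicle, 5-fluorouracil and BD 84 controls given the same way. T/C = median survival of treated/controls × 100; T/C > 128% counted as significant.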

[4] = test system: Mus musculus; test: Antitumor activity against P388 leukemia in mice at a dose of 10 mg/kg administered intraperitoneally for 5 days; assay type: functional; details: route intraperitoneal
Summary of the method: (§2)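 CDF1 hybrid male or female mice, 10 per group, were inoculated ip with 10^6 viable P388 cells on day 0. Drugs in distilled water were given ip (0.1 mL/10 g body weight) daily D1-5. Vehicle, 5-fluorouracil and BD 84 were given the same way. T/C = median survival day of treated / controls × 100; T/C > 128% was significant; cures counted at D60.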

[5] = test system: Mus musculus; test: Antitumor activity against P388 leukemia in intraperitoneally for 5 days; assay type: functional; summary of the method: as §2
[6] = test system: Mus musculus; test: Median survival day of P388 leukemia model when a dose of 20 mg/kg administered intraperitoneally; assay type: functional; details: route intraperitoneal
Summary of the method: (§3)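 P388 leukaemia in CDF1 hybrid mice, 10 per group. At D0, 10^6 viable cells were inoculated ip, followed by a single ip dose of drug in distilled water on D1. Weight change, median survival day, T/C (treated/control median survival × 100) and survivors at D30 were recorded. Controls were 20 mice.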

[7] = test system: Mus musculus; test: Survivors at day 60 when a dose of 2.5 mg/kg to B16 melanoma infected mice; 0/10; assay type: functional
[8] = test system: Mus musculus; test: Antitumor activity against P388 cells at a dose of 20 mg/kg administered intraperitoneally to P388 leukemia model; assay type: functional; details: route intraperitoneal
Summary of the method: (§4)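 Mice were inoculated ip with 10^6 P388 leukemia cells at D0, then given a single ip drug dose on D1. Weight change was recorded. T/C % = median survival day of treated / controls × 100; survivors counted at D30; 10 mice per dose group, 20 controls.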

[9] = test system: Mus musculus; test: Antitumor activity against P388 leukemia in mice at a dose of 20 mg/kg administered intraperitoneally; assay type: functional, organism-based; set-up: dose 20 mg/kg; summary of the method: as §2
[10] = test system: Mus musculus; test: Weight change in g when a dose of 20 mg/kg administered intraperitoneally to P388 leukemia mice model; assay type: functional; details: route intraperitoneal
Summary of the method: (§5)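 P388 model with a single ip dose. Mice (10 per group) were inoculated ip at D0 with 10^6 P388 cells and given one ip drug dose at D1. Body-weight change (g), median survival day, T/C and survivors at D30 were recorded.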

[11] = test system: Mus musculus; test: Antitumor activity against P388 cells at a dose of 40 mg/kg administered intraperitoneally to P388 leukemia model; assay type: functional; details: route intraperitoneal; summary of the method: as §4
[12] = test system: Mus musculus; test: Antitumor activity against B16 melanoma infected mice at a dose of 1.25 mg/kg administered intraperitoneally; assay type: functional; details: route intraperitoneal
Summary of the method: (§6)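 Hybrid BD F1 mice were inoculated ip at D0 with 0.5 mL of B16 melanoma homogenate (1 g tumor in 10 mL physiological serum). Drugs were given ip daily D1-9. Cisplatin 0.5 mg/kg was the positive control under the same schedule.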

[13] = test system: Mus musculus; test: Median survival day of P388 leukemia model when a dose of 40 mg/kg administered intraperitoneally to mice; assay type: functional; details: route intraperitoneal; summary of the method: as §3
[14] = test system: Mus musculus; test: Median survival day in B16 melanoma infected mice when a dose of 1.25 mg/kg administered intraperitoneally; assay type: functional; details: route intraperitoneal
Summary of the method: (§7)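 B16 melanoma in hybrid BD F1 mice. At D0 each mouse was inoculated ip with 0.5 mL of homogenate made from 1 g of tumour in 10 mL of physiological serum. Compounds were given ip daily at the stated doses for 9 days (D1-9), with cis-platinum 0.5 mg/kg under the same schedule as positive control.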

[15] = test system: Mus musculus; test: Median survival day of P388 leukemia model when a dose of 10 mg/kg administered intraperitoneally; assay type: functional; details: route intraperitoneal; summary of the method: as §3
[16] = test system: Mus musculus; test: Median survival day in B16 melanoma infected mice when a dose of 5 mg/kg administered intraperitoneally; assay type: functional; details: route intraperitoneal; summary of the method: as §7
[17] = test system: Mus musculus; test: Antitumor activity against P388 leukemia in mice at a dose of 2.5 mg/kg administered intraperitoneally for 5 days; assay type: functional; details: route intraperitoneal; summary of the method: as §2
[18] = test system: Mus musculus; test: Antitumor activity against P388 leukemia in mice at a dose of 1.25 mg/kg administered intraperitoneally for 5 days; assay type: functional; details: route intraperitoneal; summary of the method: as §2
[19] = test system: Mus musculus; test: Survivors at day 30 when a dose of 5 mg/kg to P388 leukemia mice model; 0/10; assay type: functional
[20] = test system: Mus musculus; test: Survivors at day 30 when a dose of 20 mg/kg to P388 leukemia mice model; 0/10; assay type: functional; summary of the method: as §3
[21] = test system: Mus musculus; test: Weight change in g when a dose of 5 mg/kg administered intraperitoneally to B16 melanoma infected mice; assay type: functional; details: route intraperitoneal
Summary of the method: (§8)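 Hybrid BDF1 mice were inoculated ip at D0 with 0.5 mL of B16 melanoma homogenate (1 g tumor in 10 mL physiological serum). Drug was given ip daily on days 1-9, with cis-platinum 0.5 mg/kg as positive control on the same schedule.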

[22] = test system: Mus musculus; test: Median survival day of P388 leukemia model when a dose of 5 mg/kg administered intraperitoneally; assay type: functional; details: route intraperitoneal; summary of the method: as §3
[23] = test system: Mus musculus; test: Antitumor activity against P388 leukemia in mice at a dose of 0.625 mg/kg administered intraperitoneally for 5 days; assay type: functional; details: route intraperitoneal; summary of the method: as §2
[24] = test system: Mus musculus; test: Antitumor activity against P388 cells at a dose of 10 mg/kg administered intraperitoneally to P388 leukemia model; assay type: functional; details: route intraperitoneal; summary of the method: as §4
[25] = test system: Mus musculus; test: Median survival day in B16 melanoma infected mice when a dose of 10 mg/kg administered intraperitoneally; assay type: functional; details: route intraperitoneal; summary of the method: as §7
[26] = test system: Mus musculus; test: Weight change in g when a dose of 2.5 mg/kg administered intraperitoneally to B16 melanoma infected mice; assay type: functional; details: route intraperitoneal; summary of the method: as §8
[27] = test system: Mus musculus; test: Weight change in g when a dose of 1.25 mg/kg administered intraperitoneally to mice; assay type: functional; details: route intraperitoneal; summary of the method: as §8
[28] = test system: Mus musculus; test: Survivors at day 60 when a dose of 5 mg/kg to B16 melanoma infected mice; 0/10; assay type: functional
[29] = test system: Mus musculus; test: Survivors at day 30 when a dose of 10 mg/kg to P388 leukemia mice model; 0/10; assay type: functional; summary of the method: as §3
[30] = test system: Mus musculus; test: Antitumor activity against B16 melanoma infected mice at a dose of 10 mg/kg administered intraperitoneally; assay type: functional; details: route intraperitoneal; summary of the method: as §6
[31] = test system: Mus musculus; test: Survivors at day 60 when a dose of 1.25 mg/kg to B16 melanoma infected mice; 0/10; assay type: functional
[32] = test system: Mus musculus; test: Median survival day in B16 melanoma infected mice when a dose of 2.5 mg/kg administered intraperitoneally; assay type: functional; details: route intraperitoneal; summary of the method: as §7
[33] = test system: Mus musculus; test: Weight change in g when a dose of 10 mg/kg administered intraperitoneally to B16 melanoma infected mice; assay type: functional; details: route intraperitoneal; summary of the method: as §8
[34] = test system: Mus musculus; test: Antitumor activity against B16 melanoma infected mice at a dose of 2.5 mg/kg administered intraperitoneally; assay type: functional; details: route intraperitoneal; summary of the method: as §6
[35] = test system: Mus musculus; test: Antitumor activity against B16 melanoma infected intraperitoneally; assay type: functional; summary of the method: as §6
[36] = test system: Mus musculus; test: Survivors at day 30 when a dose of 40 mg/kg to P388 leukemia mice model; 0/10; assay type: functional
[37] = test system: Mus musculus; test: Weight change in g when a dose of 5 mg/kg administered intraperitoneally to P388 leukemia mice model; assay type: functional; details: route intraperitoneal; summary of the method: as §5
[38] = test system: Mus musculus; test: Survivors at day 60 when a dose of 10 mg/kg to B16 melanoma infected mice; 0/10; assay type: functional
[39] = test system: Mus musculus; test: Weight change in g when a dose of 40 mg/kg administered intraperitoneally to P388 leukemia mice model; assay type: functional; details: route intraperitoneal; summary of the method: as §5
[40] = test system: Mus musculus; test: Weight change in g when a dose of 10 mg/kg administered intraperitoneally to P388 leukemia mice model; assay type: functional; details: route intraperitoneal; summary of the method: as §5
[41] = test system: Mus musculus; test: Antitumor activity against P388 cells at a dose of 5 mg/kg administered intraperitoneally to P388 leukemia model; assay type: functional; details: route intraperitoneal; summary of the method: as §4
[42] = test system: Mus musculus; test: Antitumor activity against P388 leukemia in mice at a dose of 80 mg/kg administered intraperitoneally for 5 days; assay type: functional, organism-based; set-up: dose 80 mg/kg; summary of the method: as §1
[43] = test system: Mus musculus; test: Antitumor activity against P388 leukemia in mice at a dose of 20 mg/kg administered intraperitoneally for 5 days; assay type: functional; details: route intraperitoneal; summary of the method: as §2
[44] = test system: Mus musculus; test: Antitumor activity against P388 leukemia in mice at a dose of 40 mg/kg administered intraperitoneally for 5 days; assay type: functional; summary of the method: as §1
[45] = test system: Mus musculus; test: Antitumor activity against P388 leukemia in mice at a dose of 5 mg/kg administered intraperitoneally for 5 days; assay type: functional; details: route intraperitoneal; summary of the method: as §1
[46] = test system: Mus musculus; test: Antitumor activity against P388 leukemia in mice at a dose of 40 mg/kg administered intraperitoneally; assay type: functional, organism-based; set-up: dose 40 mg/kg

CCN(CC)CCCNc1[nH]cc(C)c2nc3ccccc3c1-2.O=C(O)/C=C\C(=O)O.O=C(O)/C=C\C(=O)O
K aff [1]: 150000 M⁻¹
IC50 [2]: 220 nM
T/C [3]: 175%
T/C [4]: 130%

Cc1c[nH]c(NCCCN(C)C)c2c3cc(O)ccc3nc1-2
T/C [5]: 186%
Median survival day [6]: 15.5
Survivors [7]: 0
T/C [8]: 142%
T/C [9]: Toxic
Weight change [10]: -0.8 g
T/C [11]: 139%
T/C [12]: 116%
Median survival day [13]: 15.3
Median survival day [14]: 32
Median survival day [15]: 15.25
K aff [1]: 210000 M⁻¹
Median survival day [16]: 44
IC50 [2]: 90 nM
T/C [17]: 145%
T/C [18]: 150%
Survivors [19]: 0
Survivors [20]: 0
Weight change [21]: 2.4 g
Median survival day [22]: 15.3
T/C [23]: 139%
T/C [24]: 139%
Median survival day [25]: 11.7
Weight change [26]: 1.8 g
Weight change [27]: 2.8 g
Survivors [28]: 0
Survivors [29]: 0
T/C [30]: 42%
Survivors [31]: 0
Median survival day [32]: 38.75
Weight change [33]: 0.5 g
T/C [4]: 148%
T/C [34]: 141%
T/C [35]: 160%
Survivors [36]: 0
Weight change [37]: -0.1 g
Survivors [38]: 0
Weight change [39]: -1.4 g
Weight change [40]: 0.3 g
T/C [41]: 139%

CCN(CC)CCCNc1[nH]cc(C)c2nc3ccc(OC)cc3c1-2
T/C [5]: 147%
K aff [1]: 220000 M⁻¹
IC50 [2]: 300 nM
T/C [42]: Toxic
T/C [43]: 149%
T/C ([44]; route intraperitoneal): 176%

COc1ccc2c(c1)c1c(NCCCN(C)C)ncc(C)c1n2C
T/C [45]: 134%
K aff [1]: 360000 M⁻¹
IC50 [2]: 130 nM
T/C [43]: 150%
T/C [4]: 160%
T/C [44]: Toxic

CCNCCCNc1[nH]cc(C)c2nc3ccc(OC)cc3c1-2
T/C [45]: 119%
K aff [1]: 220000 M⁻¹
IC50 [2]: 1200 nM
T/C [43]: 107%
T/C [4]: 119%
T/C [46]: Toxic

Source: ChEMBL document CHEMBL1124035, “1-Amino-substituted 4-methyl-5H-pyrido[4,3-b]indoles (gamma-carbolines) as tricyclic analogues of ellipticines: a new class of antineoplastic agents” (1988)
